Experimental data reported in ChEMBL document CHEMBL1137637, “Quinuclidine derivatives as potential antiparasitics” (Antimicrob Agents Chemother, 2007).
≈ marks a conversion by molar mass, not a printed value.

Assays:
Plasmodium falciparum = experiment: Antiplasmodial activity after 48 hrs against chloroquine and pyrimethamine-resistant Plasmodium falciparum K1 in human erythrocytes by [3H]hypoxanthine uptake; format: functional, organism-based
How it was run: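 P. falciparum K1 in human red cells in RPMI 1640 with 5% Albumax, exposed to serial drug dilutions. Incubated 48 h at 37°C under reduced oxygen, then 0.5 μCi [³H]hypoxanthine per well for 24 h more. Cells harvested onto glass-fibre filters and counted by scintillation. Result expressed as % of untreated control, with IC50 from sigmoidal curve. Duplicate, plus an independent repeat for actives.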

L6 = experiment: Cytotoxicity against rat L6 cells after 72 hrs by resazurin assay; format: cell-based; settings: L6, 72 h
How it was run: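 L-6 cells seeded at 4 × 10⁴ cells/ml in RPMI 1640 with 10% FBS and 2 mM L-glutamine. After 24 h, medium replaced with serial drug dilution and incubated for 72 h at 37°C in 5% CO2. Resazurin added for 2–4 h, fluorescence read at ex 536/em 588 nm. IC50 from sigmoidal curve. Duplicate, with an independent repeat for actives.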

[1] = system: Trypanosoma brucei rhodesiense; experiment: Trypanocidal activity against Trypanosoma brucei rhodesiense STIB 900 bloodstream form after 72 hrs by resazurin assay; format: functional, organism-based; settings: STIB 900, 72 h
How it was run: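 T. b. rhodesiense STIB 900 bloodstream forms in MEM with 2-mercaptoethanol and 15% heat-inactivated horse serum, with serial drug dilutions. Incubated 72 h at 37°C in 5% CO2. Resazurin added for 2–4 h more, fluorescence read at ex 536/em 588 nm. IC50 from sigmoidal curve. Duplicate, with an independent repeat for actives.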

Leishmania amazonensis [2] = experiment: Inhibition of sterol biosynthesis in Leishmania mexicana amazonensis promastigotes assessed as reduction in endogenous cholesta-5,7,24-trien-3beta-ol level at 10 uM after 96 hrs by gas-liquid chromatography; format: functional; set-up: scale not given: the % may be the effect or the level left
How it was run: (§1)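 L. mexicana promastigotes exposed to compound for 96 h. Total lipids extracted and neutral sterols separated from polar lipids by silicic acid column chromatography. Sterols analysed by TLC and by quantitative capillary gas-liquid chromatography with mass spectrometry. Composition expressed as mass % of free sterols, compared with untreated control.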

Leishmania amazonensis [3] = experiment: Inhibition of sterol biosynthesis in Leishmania mexicana amazonensis promastigotes assessed as reduction in exogenous cholesterol level at 10 uM after 96 hrs by gas-liquid chromatography; format: functional; set-up: scale not given: the % may be the effect or the level left; how it was run: as §1
Leishmania amazonensis [4] = experiment: Inhibition of sterol biosynthesis in Leishmania mexicana amazonensis promastigotes assessed as reduction in endogenous 5-dehydro episterol level at 10 uM after 96 hrs by gas-liquid chromatography; format: functional; set-up: scale not given: the % may be the effect or the level left; how it was run: as §1
Leishmania amazonensis [5] = experiment: Antileishmanial activity against Leishmania mexicana amazonensis promastigotes by trypan blue exclusion method; format: functional, organism-based
How it was run: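 L. mexicana amazonensis promastigotes cultured in liver infusion-tryptose medium with lactalbumin and 10% FCS at 26°C, unagitated. Cultures started at 2 × 10⁶ cells/ml and drug added at 0.5–1 × 10⁷ cells/ml. Density counted by electronic particle counter and hemocytometer. Viability by trypan blue exclusion. Triplicate growth experiments.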

[6] = target: T1, Farnesyltransferase, putative (Leishmania major, UniProt Q4Q5W4); experiment: Inhibition of Leishmania major recombinant squalene synthase expressed in Escherichia coli by liquid scintillation counter
T1 sequence (Q4Q5W4 whole entry): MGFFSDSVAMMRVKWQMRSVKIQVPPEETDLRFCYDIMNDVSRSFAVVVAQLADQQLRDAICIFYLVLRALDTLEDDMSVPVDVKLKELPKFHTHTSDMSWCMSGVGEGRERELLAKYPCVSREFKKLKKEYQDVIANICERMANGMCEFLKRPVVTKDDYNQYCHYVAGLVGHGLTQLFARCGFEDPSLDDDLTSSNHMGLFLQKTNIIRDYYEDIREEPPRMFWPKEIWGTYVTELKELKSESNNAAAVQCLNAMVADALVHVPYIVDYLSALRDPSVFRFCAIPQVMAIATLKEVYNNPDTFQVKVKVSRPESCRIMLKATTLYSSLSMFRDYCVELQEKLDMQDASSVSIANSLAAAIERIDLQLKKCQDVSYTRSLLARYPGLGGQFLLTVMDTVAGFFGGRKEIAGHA
How it was run: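 Soluble E. coli extract expressing L. major SQS truncated by 16 N-terminal and 40 C-terminal residues. Buffer: 50 mM phosphate pH 7.4, 20 mM MgCl2, 5 mM CHAPS, 1% Tween 80, 10 mM DTT, BSA, 0.25 mM NADPH, and a glucose-6-phosphate/G6PDH regenerating system. Substrate 0.5 μM radiolabelled farnesyl pyrophosphate. Squalene band counted by scintillation. IC50 from hyperbolic plot of five concentrations in duplicate, usually run twice.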

Leishmania donovani = experiment: Antileishmanial activity against Leishmania donovani MHOM/ET/67/L82 axenic amastigotes after 72 hrs by resazurin assay; format: functional, organism-based; settings: MHOM/ET/67/L82, 72 h
How it was run: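 L. donovani MHOM/ET/67/L82 amastigotes grown axenically at 37°C in synthetic minimal medium at pH 5.4 with 10% heat-inactivated FBS under 5% CO2. 1 × 10⁵ amastigotes per well with seven threefold dilutions, 30 to 0.041 μg/ml. After 72 h, resazurin added for 2–4 h more. Fluorescence read at ex 536/em 588 nm. IC50 taken from sigmoidal curve. Run in duplicate, with an independent repeat for actives.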

Leishmania amazonensis [7] = experiment: Inhibition of sterol biosynthesis in Leishmania mexicana amazonensis promastigotes assessed as reduction in endogenous episterol level at 10 uM after 96 hrs by gas-liquid chromatography; format: functional; set-up: scale not given: the % may be the effect or the level left; how it was run: as §1
Trypanosoma cruzi = experiment: Antitrypanosomal activity against trypomastigotes of Trypanosoma cruzi Tulahuen C2C4 containing lacZ gene in rat L6 cells after 4 days by chlorophenol red-beta-D-galactopyranoside/Nonidet assay; format: functional, organism-based; settings: Tulahuen C2C4, L6, 96 h
How it was run: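 L-6 rat myoblasts seeded at 2,000 cells/well in RPMI 1640 with 10% FBS and 2 mM L-glutamine. After 24 h, 5,000 T. cruzi Tulahuen C2C4 lacZ trypomastigotes added with serial drug dilution. Incubated at 37°C in 5% CO2 for 4 days. CPRG/Nonidet substrate added and colour read at 540 nm after 2–4 h. IC50 from sigmoidal curve. Duplicate determinations.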

Leishmania amazonensis [8] = experiment: Inhibition of sterol biosynthesis in Leishmania mexicana amazonensis promastigotes assessed as reduction in exogenous cholesterol level at 3 uM after 96 hrs by gas-liquid chromatography; format: functional; set-up: scale not given: the % may be the effect or the level left; how it was run: as §1
Leishmania amazonensis [9] = experiment: Inhibition of sterol biosynthesis in Leishmania mexicana amazonensis promastigotes assessed as reduction in endogenous episterol level at 3 uM after 96 hrs by gas-liquid chromatography; format: functional; set-up: scale not given: the % may be the effect or the level left; how it was run: as §1
Leishmania amazonensis [10] = experiment: Inhibition of sterol biosynthesis in Leishmania mexicana amazonensis promastigotes assessed as reduction in endogenous 5-dehydro episterol level at 3 uM after 96 hrs by gas-liquid chromatography; format: functional; set-up: scale not given: the % may be the effect or the level left; how it was run: as §1
Leishmania amazonensis [11] = experiment: Inhibition of sterol biosynthesis in Leishmania mexicana amazonensis promastigotes assessed as reduction in exogenous cholesterol level at 1 uM after 96 hrs by gas-liquid chromatography; format: functional; set-up: scale not given: the % may be the effect or the level left; how it was run: as §1
Leishmania amazonensis [12] = experiment: Inhibition of sterol biosynthesis in Leishmania mexicana amazonensis promastigotes assessed as reduction in endogenous episterol level at 1 uM after 96 hrs by gas-liquid chromatography; format: functional; set-up: scale not given: the % may be the effect or the level left; how it was run: as §1
Leishmania amazonensis [13] = experiment: Inhibition of sterol biosynthesis in Leishmania mexicana amazonensis promastigotes assessed as reduction in endogenous 5-dehydro episterol level at 1 uM after 96 hrs by gas-liquid chromatography; format: functional; set-up: scale not given: the % may be the effect or the level left; how it was run: as §1

| SMILES | IC50 (Plasmodium falciparum) [µM] | IC50 (L6) [µM] | IC50 [1] [µM] | Activity (Leishmania amazonensis [2]) [%] | Activity (Leishmania amazonensis [3]) [%] | Activity (Leishmania amazonensis [4]) [%] | MIC (Leishmania amazonensis [5]) [µM] | IC50 [6] [µM] | IC50 (Leishmania donovani) [µM] | Activity (Leishmania amazonensis [7]) [%] | IC50 (Trypanosoma cruzi) [µM] | Activity (Leishmania amazonensis [8]) [%] | Activity (Leishmania amazonensis [9]) [%] | Activity (Leishmania amazonensis [10]) [%] | Activity (Leishmania amazonensis [11]) [%] | Activity (Leishmania amazonensis [12]) [%] | Activity (Leishmania amazonensis [13]) [%] |
| --- | --- | --- | --- | --- | --- | --- | --- | --- | --- | --- | --- | --- | --- | --- | --- | --- | --- |
| CCOC(=O)c1ccc(C#C[C@H]2CN3CCC2C[C@@H]3CO)cc1 (stereo partly drawn) | 1.1 | 55.2 | 3.8 | 9.5 | 23.6 | 55.5 | > 10 | > 1 | > 96 | 11.4 | 18.8 | – | – | – | – | – | – |
| Cc1cc(C)cc(C#CC2(O)CN3CCC2CC3)c1 (stereo not drawn) | 4.3 | 175 | 9.2 | – | 48.2 | 39.9 | 10 (≈ 2.55 µg/mL) | > 1 | 12.6 | 11.9 | 18.9 | 19.6 | 12 | 68.4 | – | – | – |
| CCOC(=O)c1ccc(C#CC2(O)CN3CCC2CC3)cc1 (stereo not drawn) | 4 | 171 | 3.3 | >99 | – | – | 10 (≈ 2.99 µg/mL) | 4.25 | 28.7 | – | 5.6 | 35.9 | 9.5 | 54.6 | – | – | – |
| C1=C(c2ccc3ccccc3c2)C2CCN1CC2 | 11 | 101 | 24.2 | – | 33.8 | 52 | 3 (≈ 0.706 µg/mL) | > 1 | 12.3 | 14.2 | 34.1 | 35.9 | 28.9 | 35.2 | – | – | – |
| OC1(C#Cc2ccc(OCc3ccccc3)cc2)CN2CCC1CC2 (stereo not drawn) | 1.9 | 45 | 1.9 | – | – | – | 1 (≈ 0.333 µg/mL) | – | 3.2 | – | 9.6 | >99 | – | – | 74.6 | 8.4 | 17 |
| OC[C@@H]1CC2CCN1C[C@@H]2C#Cc1ccc2ccccc2c1 (stereo partly drawn) | 2.1 | 40.1 | 1.1 | 6.6 | 15.4 | 68.4 | > 10 | > 1 | 22.6 | 9.6 | 4.7 | – | – | – | – | – | – |
| COc1ccc(COc2ccc(C#CC3(O)CN4CCC3CC4)cc2)cc1OC (stereo not drawn) | 2 | 78.7 | 3.4 | – | 44.6 | 38.8 | 1 (≈ 0.393 µg/mL) | – | 4.6 | 16.6 | 13.4 | 15.6 | 14.6 | 69.8 | – | – | – |
| CCCCCCOc1ccc(C#CC2(O)CN3CCC2CC3)cc1 (stereo not drawn) | 0.7 | 15.9 | 0.5 | – | – | – | 1 (≈ 0.327 µg/mL) | – | 4.7 | – | 5.6 | >99 | – | – | 20.4 | 14.6 | 65 |
| Nc1ccc(C#CC2(O)CN3CCC2CC3)cn1 (stereo not drawn) | > 21 | > 370 | 5.7 | – | 13.2 | 75.2 | > 10 | > 1 | 10.8 | 11.6 | 97 | – | – | – | – | – | – |
| OC[C@H]1CC2CCN1C[C@@H]2C#Cc1ccc2ccccc2c1 (stereo partly drawn) | 3 | 50.4 | 1.4 | – | 23.1 | 65.7 | > 10 | > 1 | 12 | 11.2 | 5.3 | – | – | – | – | – | – |
| CC(C)OC(=O)c1ccc(C2=CN3CCC2CC3)cc1 | 14 | 152 | 7.2 | – | – | – | 3 (≈ 0.814 µg/mL) | > 1 | 1.1 | – | 23 | 74.5 | 25.5 | – | 44.4 | 12.8 | 42.8 |
